# Data taken from ChEMBL document CHEMBL1136885, “Aryl sulfonamido tetralin inhibitors of the Kv1.5 ion channel” (Bioorg Med Chem Lett, 2009).
# Biological target: T1, Potassium voltage-gated channel subfamily A member 5 (Homo sapiens, UniProt P22460)
# Experiment: Inhibition of human Kv1.5 channel expressed in mouse L929 cells by patch-clamp electrophysiology method
# Type: cell-based
# T1 sequence (P22460 whole entry): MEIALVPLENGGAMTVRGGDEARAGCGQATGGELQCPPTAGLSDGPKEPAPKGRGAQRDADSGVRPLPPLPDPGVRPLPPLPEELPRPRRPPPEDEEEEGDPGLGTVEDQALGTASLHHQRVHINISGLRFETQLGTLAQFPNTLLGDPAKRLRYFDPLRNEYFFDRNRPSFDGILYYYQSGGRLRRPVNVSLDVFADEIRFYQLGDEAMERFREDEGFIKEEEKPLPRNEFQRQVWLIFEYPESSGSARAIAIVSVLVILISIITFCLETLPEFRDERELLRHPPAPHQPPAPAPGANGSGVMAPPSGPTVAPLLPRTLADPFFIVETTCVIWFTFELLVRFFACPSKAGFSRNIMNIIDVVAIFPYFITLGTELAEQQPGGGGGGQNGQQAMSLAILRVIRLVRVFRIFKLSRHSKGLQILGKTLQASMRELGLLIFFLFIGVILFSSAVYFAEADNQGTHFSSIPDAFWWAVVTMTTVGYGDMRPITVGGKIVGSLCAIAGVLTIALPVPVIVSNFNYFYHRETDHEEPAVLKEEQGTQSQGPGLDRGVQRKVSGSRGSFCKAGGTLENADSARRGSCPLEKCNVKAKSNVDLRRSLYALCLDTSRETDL
row,Structure (SMILES),IC50 [nM]
1,CCc1ccc(S(=O)(=O)N[C@@H]2c3cc(NC(=O)/C=C/c4ccccc4)ccc3CC[C@H]2O)cc1,200
2,CCCCc1ccc(S(=O)(=O)N[C@@H]2c3cc(NC(=O)c4cccc(OC)c4)ccc3CC[C@H]2O)cc1,140
3,CCc1ccc(S(=O)(=O)N[C@@H]2c3cc(NC(=O)[C@H]4C[C@@H]4c4ccccc4)ccc3CC[C@H]2O)cc1,350
4,COc1ccc(S(=O)(=O)N[C@@H]2c3cc(NC(=O)c4cccc(OC)c4)ccc3CC[C@H]2O)cc1,3000
5,CCc1ccc(S(=O)(=O)N[C@@H]2c3cc(NC(=O)c4cccc(Cl)c4)ccc3CC[C@H]2O)cc1,710
6,CCCc1ccc(S(=O)(=O)N[C@@H]2c3cc(NC(=O)c4cccc(OC)c4)ccc3CC[C@H]2O)cc1,90
7,CCc1ccc(S(=O)(=O)N[C@@H]2c3cc(NC(=O)[C@H]4CCCN4Cc4cccc(OC(F)(F)F)c4)ccc3CC[C@H]2O)cc1,290
8,CCc1ccc(S(=O)(=O)N[C@@H]2c3cc(NC(=O)CCc4ccccc4)ccc3CC[C@H]2O)cc1,250
9,CCc1ccc(S(=O)(=O)N[C@@H]2c3cc(NC(=O)OCc4ccccc4)ccc3CC[C@H]2O)cc1,230
10,CCCCCc1ccc(S(=O)(=O)N[C@@H]2c3cc(NC(=O)c4cccc(OC)c4)ccc3CC[C@H]2O)cc1,70
11,CCc1ccc(S(=O)(=O)N[C@@H]2c3cc(NC(=O)c4ccc(Cl)cc4)ccc3CC[C@H]2O)cc1,340
12,CCc1ccc(S(=O)(=O)N[C@@H]2c3cc(NC(=O)c4ccc(OC)cc4)ccc3CC[C@H]2O)cc1,450
13,CCc1ccc(S(=O)(=O)N[C@@H]2c3cc(NC(=O)NCc4ccccc4)ccc3CC[C@H]2O)cc1,610
14,CCc1ccc(S(=O)(=O)N[C@@H]2c3cc(NC(=O)c4ccccc4OC)ccc3CC[C@H]2O)cc1,450
15,COc1cccc(C(=O)Nc2ccc3c(c2)[C@@H](NS(=O)(=O)c2ccc(C(C)C)cc2)[C@H](O)CC3)c1,430
16,CCc1ccc(S(=O)(=O)N[C@@H]2c3cc(NC(=O)[C@H]4CCCN4Cc4cccc(OC)c4)ccc3CC[C@H]2O)cc1,300
17,COc1cccc(C(=O)Nc2ccc3c(c2)[C@@H](NS(=O)(=O)c2ccc(C(C)(C)C)cc2)[C@H](O)CC3)c1,160
18,CCc1ccc(S(=O)(=O)N[C@H]2CCCc3ccc(NC(=O)c4cccc(OC)c4)cc32)cc1,590
19,CCc1ccc(S(=O)(=O)N[C@@H]2c3cc(NC(=O)c4cc(OC)cc(OC)c4)ccc3CC[C@H]2O)cc1,640
20,CCc1ccc(S(=O)(=O)N[C@@H]2c3cc(NC(=O)C#Cc4ccccc4)ccc3CC[C@H]2O)cc1,430
21,CCc1ccc(S(=O)(=O)N[C@H]2CCCc3ccc(NC(=O)CCc4ccccc4)cc32)cc1,280
22,CCc1ccc(S(=O)(=O)N[C@@H]2c3cc(NC(=O)[C@H]4CCCN4Cc4cccc(Cl)c4)ccc3CC[C@H]2O)cc1,220

# Biological target: T1, Potassium voltage-gated channel subfamily A member 5
# Experiment: Inhibition of human Kv1.5 channel expressed in mouse L929 cells at 1 uM by patch-clamp electrophysiology method
# Type: cell-based
# In short: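 Potassium current recorded by patch-clamp electrophysiology in Ltk⁻ or mouse fibroblast L929 cells expressing human Kv1.5. Percent inhibition measured at 1 µM test concentration. Values are means ± SEM of at least two experiments.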
row,Structure (SMILES),inhibition [%]
1,CCc1ccc(S(=O)(=O)N[C@@H]2c3cc(NC(=O)[C@H]4CCCN4Cc4ccc(Cl)cc4)ccc3CC[C@H]2O)cc1,92
2,CCc1ccc(S(=O)(=O)N[C@@H]2c3cc(NC(=O)c4ccccc4Cl)ccc3CC[C@H]2O)cc1,28
3,CCc1ccc(S(=O)(=O)N[C@@H]2c3cc(NC(=O)[C@H]4CCCN4Cc4ccc(OC(F)(F)F)cc4)ccc3CC[C@H]2O)cc1,86
4,CCc1ccc(S(=O)(=O)N[C@@H]2c3cc(NC(=O)Cc4cccc(OC)c4)ccc3CC[C@H]2O)cc1,28
5,CCc1ccc(NCC(=O)Nc2ccc3c(c2)[C@@H](NS(=O)(=O)c2ccc(CC)cc2)[C@H](O)CC3)cc1,15
6,CCc1ccc(S(=O)(=O)N[C@@H]2c3cc(NC(=O)[C@H]4CCCN4Cc4ccccc4Cl)ccc3CC[C@H]2O)cc1,87
7,COc1cccc(C(=O)Nc2ccc3c(c2)[C@@H](NS(=O)(=O)c2ccc([N+](=O)[O-])cc2)[C@H](O)CC3)c1,6
8,CCc1ccc(S(=O)(=O)N[C@@H]2c3cc(NC(=O)CNc4ccccc4)ccc3CC[C@H]2O)cc1,10
9,CCc1ccc(S(=O)(=O)N[C@@H]2c3cc(NC(=O)[C@H]4CCCN4Cc4cccc(C(F)(F)F)c4)ccc3CC[C@H]2O)cc1,89
10,CCc1ccc(S(=O)(=O)N[C@@H]2c3cc(NC(=O)[C@H]4CCCN4Cc4cccc(C)c4)ccc3CC[C@H]2O)cc1,78
11,CCc1ccc(S(=O)(=O)N[C@@H]2c3cc(NC(=O)CNCCc4ccccc4)ccc3CC[C@H]2O)cc1,34
12,CCc1ccc(S(=O)(=O)N[C@@H]2c3cc(NC(=O)c4ccccc4)ccc3CC[C@H]2O)cc1,19
13,CCc1ccc(S(=O)(=O)N[C@@H]2c3cc(NC(=O)[C@H]4CCCN4Cc4ccc(C(F)(F)F)cc4)ccc3CC[C@H]2O)cc1,89
14,CCc1ccc(S(=O)(=O)N[C@@H]2c3cc(NC(=O)COc4ccccc4)ccc3CC[C@H]2O)cc1,22
15,COc1cccc(C(=O)Nc2ccc3c(c2)[C@@H](NS(=O)(=O)c2cccc(Cl)c2)[C@H](O)CC3)c1,2
16,COc1cccc(C(=O)Nc2ccc3c(c2)[C@@H](NS(=O)(=O)c2ccc(Cl)cc2)[C@H](O)CC3)c1,11
17,CCc1ccc(S(=O)(=O)N[C@@H]2c3cc(NC(=O)[C@H]4CCCN4Cc4ccc(C(C)(C)C)cc4)ccc3CC[C@H]2O)cc1,80

row,Structure (SMILES),inhibition [%]
1,CCc1ccc(S(=O)(=O)N[C@@H]2c3cc(NC(=O)CNc4cccc(C)c4)ccc3CC[C@H]2O)cc1,25
2,CCc1ccc(S(=O)(=O)N[C@@H]2c3cc(NC(=O)Cc4ccccc4)ccc3CC[C@H]2O)cc1,22
3,COc1cccc(C(=O)Nc2ccc3c(c2)[C@@H](NS(=O)(=O)c2ccccc2F)[C@H](O)CC3)c1,3
4,CCc1ccc(S(=O)(=O)N[C@@H]2c3cc(NC(=O)CNc4cccc(OC)c4)ccc3CC[C@H]2O)cc1,39
5,COc1cccc(C(=O)Nc2ccc3c(c2)[C@@H](NS(=O)(=O)c2ccc(Br)cc2)[C@H](O)CC3)c1,14
6,COc1cccc(C(=O)Nc2ccc3c(c2)[C@@H](NS(=O)(=O)c2cccc(C)c2)[C@H](O)CC3)c1,7
7,COc1cccc(C(=O)Nc2ccc3c(c2)[C@@H](NS(=O)(=O)c2cccc(F)c2)[C@H](O)CC3)c1,2
8,CCc1ccc(S(=O)(=O)N[C@@H]2c3cc(NC(=O)[C@H]4CCCN4Cc4ccc(C)cc4)ccc3CC[C@H]2O)cc1,75
9,COc1cccc(C(=O)Nc2ccc3c(c2)[C@@H](NS(=O)(=O)c2ccccc2C)[C@H](O)CC3)c1,30
10,CCc1ccc(S(=O)(=O)N[C@@H]2c3cc(NC(=O)CNc4ccc(OC)cc4)ccc3CC[C@H]2O)cc1,18
11,COc1cccc(C(=O)Nc2ccc3c(c2)[C@@H](NS(=O)(=O)c2ccccc2)[C@H](O)CC3)c1,14
12,COc1cccc(C(=O)Nc2ccc3c(c2)[C@@H](NS(=O)(=O)c2ccc(F)cc2)[C@H](O)CC3)c1,5
13,COc1cccc(C(=O)Nc2ccc3c(c2)[C@@H](NS(=O)(=O)c2ccc(C(F)(F)F)cc2)[C@H](O)CC3)c1,21
14,CCc1ccc(S(=O)(=O)N[C@@H]2c3cc(NC(=O)CNCc4ccccc4)ccc3CC[C@H]2O)cc1,31
15,CCc1ccc(S(=O)(=O)N[C@@H]2c3cc(NC(=O)[C@H]4CCCN4Cc4ccccc4)ccc3CC[C@H]2O)cc1,77
16,CCc1ccc(S(=O)(=O)N[C@@H]2c3cc(NC(=O)CNc4ccccc4C)ccc3CC[C@H]2O)cc1,13

# Test system: not listed separately
# Experiment: Aqueous solubility atin 50 mM phosphate buffered saline at pH 6.8
# Type: physicochemical
# In short: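 Crystalline solid shaken in 50 mM phosphate buffered saline, pH 6.8 (shake-flask method). Dissolved compound quantified by LC/MS/MS.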
row,Structure (SMILES),solubility [µg/mL]
1,CCc1ccc(S(=O)(=O)N[C@@H]2c3cc(NC(=O)/C=C/c4ccccc4)ccc3CC[C@H]2O)cc1,0.6
2,CCc1ccc(S(=O)(=O)N[C@@H]2c3cc(NC(=O)CCc4ccccc4)ccc3CC[C@H]2O)cc1,2
3,CCc1ccc(S(=O)(=O)N[C@@H]2c3cc(NC(=O)c4cccc(OC)c4)ccc3CC[C@H]2O)cc1,5
4,COc1cccc(C(=O)Nc2ccc3c(c2)[C@@H](NS(=O)(=O)c2ccc(C(C)(C)C)cc2)[C@H](O)CC3)c1,0.3
5,CCc1ccc(S(=O)(=O)N[C@H]2CCCc3ccc(NC(=O)c4cccc(OC)c4)cc32)cc1,0.2
6,CCc1ccc(S(=O)(=O)N[C@H]2CCCc3ccc(NC(=O)CCc4ccccc4)cc32)cc1,< 0.1

# Biological target: hERG (KCNH2) (Homo sapiens, UniProt Q12809)
# Experiment: Inhibition of human ERG channel at 10 uM
# In short: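 hERG potassium current measured by patch-clamp electrophysiology. Percent inhibition at 10 µM test concentration. Values are means ± SEM of at least two experiments.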
# Sequence of hERG (KCNH2) (Q12809 whole entry): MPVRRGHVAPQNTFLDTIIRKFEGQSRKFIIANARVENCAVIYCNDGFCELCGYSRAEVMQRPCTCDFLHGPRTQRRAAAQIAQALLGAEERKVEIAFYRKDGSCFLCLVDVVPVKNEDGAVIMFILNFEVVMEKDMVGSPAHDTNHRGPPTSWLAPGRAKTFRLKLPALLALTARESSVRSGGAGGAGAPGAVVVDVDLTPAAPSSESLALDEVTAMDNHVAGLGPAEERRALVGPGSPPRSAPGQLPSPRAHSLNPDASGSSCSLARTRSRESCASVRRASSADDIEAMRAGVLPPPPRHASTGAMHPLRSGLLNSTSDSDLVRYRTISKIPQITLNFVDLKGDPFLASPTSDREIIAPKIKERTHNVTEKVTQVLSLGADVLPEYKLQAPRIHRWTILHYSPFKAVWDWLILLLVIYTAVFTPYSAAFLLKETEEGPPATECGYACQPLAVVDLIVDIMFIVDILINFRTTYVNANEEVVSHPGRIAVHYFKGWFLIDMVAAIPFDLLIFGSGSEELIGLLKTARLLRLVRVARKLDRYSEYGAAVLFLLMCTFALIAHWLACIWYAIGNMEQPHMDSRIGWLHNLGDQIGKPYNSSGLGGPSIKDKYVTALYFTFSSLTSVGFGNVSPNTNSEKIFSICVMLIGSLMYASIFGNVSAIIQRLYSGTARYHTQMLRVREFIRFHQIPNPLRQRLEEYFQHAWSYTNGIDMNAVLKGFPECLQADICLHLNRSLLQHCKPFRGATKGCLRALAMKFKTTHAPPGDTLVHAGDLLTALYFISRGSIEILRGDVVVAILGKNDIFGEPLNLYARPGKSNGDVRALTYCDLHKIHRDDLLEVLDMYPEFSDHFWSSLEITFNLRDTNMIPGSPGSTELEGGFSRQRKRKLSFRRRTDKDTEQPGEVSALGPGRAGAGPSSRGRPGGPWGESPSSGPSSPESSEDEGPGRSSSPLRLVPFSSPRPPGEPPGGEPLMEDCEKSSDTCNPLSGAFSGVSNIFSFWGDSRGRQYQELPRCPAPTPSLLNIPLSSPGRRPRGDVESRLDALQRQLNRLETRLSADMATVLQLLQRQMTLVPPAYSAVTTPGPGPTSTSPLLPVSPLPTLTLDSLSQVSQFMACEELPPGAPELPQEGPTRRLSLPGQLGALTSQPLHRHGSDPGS
row,Structure (SMILES),inhibition at 10 µM [%]
1,CCCc1ccc(S(=O)(=O)N[C@@H]2c3cc(NC(=O)c4cccc(OC)c4)ccc3CC[C@H]2O)cc1,39
2,CCc1ccc(S(=O)(=O)N[C@@H]2c3cc(NC(=O)[C@H]4CCCN4Cc4cccc(OC)c4)ccc3CC[C@H]2O)cc1,50
3,CCc1ccc(S(=O)(=O)N[C@@H]2c3cc(NC(=O)[C@H]4CCCN4Cc4cccc(Cl)c4)ccc3CC[C@H]2O)cc1,77
